# Assay results reported in the EternaBench riboswitch data.
# Tested on: MS2 coat protein
# Experiment: apparent Kd, MS2 coat protein; higher = weaker binding; RNA-MaP array; FMN 200 µM where present
# In short: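 Designs were transcribed by stalled E. coli RNA polymerase on Illumina sequencing-chip clusters. They were titrated with SNAP-549-labelled MS2 coat protein from 0.7 or 1.5 nM, doubling to 3 µM, in 100 mM Tris-HCl pH 7.5, 80 mM KCl, 4 mM MgCl2, BSA, DTT, yeast tRNA and Tween-20, without and then with constant ligand. The apparent Kd is the median of filtered per-cluster fits after normalisation of green signal to red-channel RNA signal and control-cluster median Fmax.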
# [1] = designed as: ON switch for flavin mononucleotide, no ligand
# [2] = ligand present: flavin mononucleotide, designed as: ON switch for flavin mononucleotide
# [3] = designed as: OFF switch for flavin mononucleotide, no ligand
# [4] = ligand present: flavin mononucleotide, designed as: OFF switch for flavin mononucleotide
Sequence,apparent Kd [1] [nM],apparent Kd [2] [nM],apparent Kd [3] [nM],apparent Kd [4] [nM]
AAAAAAAAAAGGCAGGAUAUCCAAAAAAAAACAUGAGGAUCACCCAUGUAAAAAAAAAAAAAGUGGGAGAAGGGCCAAAAAAAAAA,45.3,15.6,–,–
AAAAAAAAGGGUGAGGAUAUAGAAAAAAAAACAUGAGGAUCACCCAUGUGAAAAAAAAAAAAAAGCUAGAAGGCACAAAAAAAAAA,243,162,–,–
AAAAAACAUGAGGAUCACCCAUGUAAAAAAAACACAGGAUAUCCCUUUUUUAAAAAAAAAGGAGAAGGGUGAAAAA,41.6,32.9,–,–
AAAAAACAUGAGGAUCACCCAUGUAAUAAAACGUCAGGAUAUUGAUUUUAUUAUUUAUUGCAAGAAGGGACAAAAA,56.5,24,–,–
AAAAAACAUGAGGAUCACCCAUGUCAAAAGACAUGAGGAUAUGUACAGACUUCGGUCUGUACAGAAGGCAUGUAAA,321,30.8,–,–
AAAAAACAUGAGGAUCACCCAUGUCAGGAUAUCGAAAAAAAAAAAAAAAAAAAAAAAACGAGAAGGGACAAAAA,–,–,99.3,104
AAAAAACAUGAGGAUCACCCAUGUGAGGAUAUCGAAAAGUCAAAGAAAAAGACGAAAACGAGAAGGCACAAAAA,–,–,53.8,65.8
AAAAAACAUGAGGAUCACCCAUGUGAGGAUAUCGGAAAAGGAAAAAAAAAAAAGAAGACGAGAAGGCACAAAGA,–,–,48.4,60.4
AAAAAACAUGAGGAUCACCCAUGUGAGGAUAUCUGUAUCCAAAAGGAAGUGUAGGAUCGGAGAAGGCACUAGGA,–,–,53.9,83.2
AAAAAGGCAGGAUAUACAUGAGGAUCACCCAUGUAAAGAAAGAAAGAGGUGAAAGAAAGUAGAAGGGCCAAAAA,–,–,160,179
AAAAAGGGAGGAUAUACAUGAGGAUCACCCAUGUAGCAGACGAAAAAGAGUCUGUAAUGUAGAAGGCCCAAAAA,–,–,17.1,52.7
AAAAAGUAAGGAUAUCGGCGGCGGCGGAGGCGGCGGCGGCUCGAGAAGGUACAUGAGGAUCACCCAUGUAAAAA,–,–,29.2,15.3
AAAAAGUCAGGAUAUGUGAAAAAAAAAAAAAAAAAAAAAAAACAGAAGGGACAUGAGGAUCACCCAUGUAAAAA,–,–,54.1,62.3
AAAAAGUGAGGAUAUACAUGAGGAUCACCCAUGUGAAAGUCGAAAAAAAAGACAAGAAGUAGAAGGCACAAAAA,–,–,30.4,34.9
AAAAAGUGAGGAUAUACAUGAGGAUCACCCAUGUUAAAAAAGGAAAAAAAAAAAAAAUGUAGAAGGCGCAAAAA,–,–,45.3,44
AAAAAUGGAGGAUAUACAUGAGGAUCACCCAUGUGUGGCCAUACUAUGUGCUCGUCAGGUAGAAGGCCAAAAAA,–,–,28.7,46
AAAACAGUGUAGGAUAUGGCUGGGCUGAAAAUGCUAGAAGGACACACAUGAGGAUCACCCAUGUGACUUCGUGC,–,–,13.8,15.5
AAAACAUGAGGAUCACCCAUGUAAAGAUCGGUUGAUGAAAGUGAGGAUAUACAAAAUUUUAUGGAGUAGAAGGCACUGGGUACA,44.6,40.9,–,–
AAAACAUGAGGAUCACCCAUGUAUAGAUCGAUUAUUAGGAGUGAGGAUAUGCAAGUUAUAAGGUAGCAGAAGGCACUGGGAAAA,25.7,24.8,–,–

Sequence,apparent Kd [1] [nM],apparent Kd [2] [nM],apparent Kd [3] [nM],apparent Kd [4] [nM]
AAAACGUCAGGAUAUCCAAUAUAUGACAUGAGGAUCACCCAUGUUUCCACUCGUACCUCCGGAGAAGGGACUUUUU,–,–,42.6,39.4
AAAACGUGAGGAUAUACAUGAGGAUCACCCAUGUGAAACAGGAAAAACUGAAAGAAAAGUAGAAGGCACGAAAA,–,–,33.4,50.1
AAAACUCGAGGAUAUGCAAAAUGAUUGCGAAAGCAAUCAAAACAUGAGGAUCACCCAUGUAGAAGGCGAGAAAA,–,–,23.7,15.4
AAAACUGGAGGAUAUACAUGAGGAUCACCCAUGUGUGGAUGGGCUGUGUCGGCGUCAGGUAGAAGGCCACAAAA,–,–,70,130
AAAAGACAUGAGGAUCACCCAUGUGAAAACGUAGGAGGAUAUGUCUGGAAAACAUGCUGGACAGAAGGCCUGUGUC,40.1,22.1,–,–
AAAAGGCUAGGAUAUACCAGUGGGUGUAAGAACUCAAAGUUACAUGAGGAUCACCCAUGUAGAAGGAGUAAAAU,–,–,17.1,40
AAAAGGUUAGGAUAUGCCCGCCGGGUGGGAAGGCCGGGUGGGUAGAAGGGACAUGAGGAUCACCCAUGUAAAAA,–,–,48.6,20
AAAAGUCCUGAGGAUAUCGAAACUCCAUUAGGACGAGAAGGCGGGACAUGAGGAUCACCCAUGUGGGCGAGCUC,–,–,232,475
AAAAGUCGGCAAGGAUAUACAACGGAUUCCCUUGUAGAAGGUGCAGGACAUGAGGAUCACCCAUGUGAUCCGGGUAUAUUGAUG,–,–,27.8,44.8
AAAAUAAGUGUGAGGAUAUGCUGGUCCUUGGAUCAGCAGAAGGCACAUGAGGAUCACCCAUGUAAUAUAUUUAU,–,–,84.7,295
AAAAUCUAUUGAGGAUAUUCAUACACUACAUACGGAGAAGGCAAACAAUCAUGAGGACAUGAGGAUCACCCAUGUUGUGACCAU,23.4,20,–,–
AAAAUGUCAGGAUAUGCGAAGGCGUCUGACAGACGAGGAUUGCAGAAGGGACAUGAGGAUCACCCAUGUAAAAA,–,–,50.6,126
AAAAUGUGAGGAUAUUAGUUGUACGUCAAUAGACGUAUAAGUGAGAAGGCACAUGAGGAUCACCCAUGUUCCUG,–,–,20.6,112
AAAAUUGGCAGAUAAAAGGUCACACAGGAUAUACUCCCAACAUGAGGAUCACCCAUGUACUGGCGGUAGAAGGGUGGGAUCCUC,50.7,13.5,–,–
AAACAUGUCCGAGGAUAUCUGGAAACAAUUCCAAGAGAAGGCGGACAUGAGGAUCACCCAUGUCUCUCCUCAUCAAAUCCAAGU,–,–,11.2,67.1
AAACAUGUCCGAGGAUAUCUGGAAACAUUUUCAAGAGAAGGCGGACAUGAGGAUCACCCAUGUCUCACCUCAUCAAAUCCAAGU,–,–,8.24,30.2
AAACGCCAACAUGAGGAUCACCCAUGUUCUAGUUUAGGGUCGCAGGAUAUGACUUCGAAGCUUAGUCAGAAGGGUGAAUCCACA,14.5,10.5,–,–
AAAGAAAACAUAGGAUAUGUAACAUGAGGAUCACCCAUGUAUACCUCGUAAGAGAUGAUGGAUGGACAGAAGGAUGAUCUCAGG,140,214,–,–
AAAGACAGAGGAUAUACAUGAGGAUCACCCAUGUGGCGAAAAAAAAUCCAUUUGGCAUGUAGAAGGCUGUAUGA,–,–,144,128

Sequence,apparent Kd [1] [nM],apparent Kd [2] [nM],apparent Kd [3] [nM],apparent Kd [4] [nM]
AAAGAGCGAGGAUAUACAUGAGGAUCACCCAUGUAAAGAUGCAUGGUCUGAACGUCUGGUAGAAGGCGUAUGAA,–,–,135,120
AAAGUGUGAAGCAGGGUGCUACAUGAGGAUCACCCAUGUCGGAGAAGGGCGCCGUUUCGCAUGGUGUAGGAUAUCUGGCGUGCA,–,–,116,132
AAAUAAAGCAGUGUAUUAAGAUCACAUGAGGAUCACCCAUGUAGAAGGCUCGAGCAAAAUGCUCGAGAGGAUAUGCAACACUGC,–,–,5.12,35
AAAUACCGGUGAGGAUAUUUUUAAUAGAACUUUAUGAUAUACAUGAGGAUCACCCAUGUUACUUUAAAGAAGGCAUCGGAUAAA,–,–,17.5,15.8
AAAUAGAAUGAGGAUAUCGUACUGGAUAUAGUGCGAGAAGGCAUUACAUGAGGAUCACCCAUGUUUUGUUGGGA,–,–,25.6,76.6
AAAUAGUUAGGAUAUACAUGAGGAUCACCCAUGUGGACUGAUGGCGAUUGAUUUAGUGGUAGAAGGGACUCAAA,–,–,40.3,58.4
AAAUCAGUAGGAUAUACGAUUUUAUGCUAGAUAGAGGAGCCACAUGAGGAUCACCCAUGUAGAAGGACUAGAUA,–,–,17.1,19.9
AAAUCGGCGGAGAAGGGACCUUUACCCUAUCGGUCAGGAUAUCCGCUACAUGAGGAUCACCCAUGUGCCGGGUGUCCGCGUGUG,–,–,22.2,12.2
AAAUCGUCAGGAUAUGCUAGUAAAUGUUACAUUUCUUCAUAGCAGAAGGGACAUGAGGAUCACCCAUGUAAGUC,–,–,33.7,45.6
AAAUUUAACGAAGGAUAUACUAACAUGAGGAUCACCCAUGUGUGUUUCGUGUUACUGAAAUUCGGGUAGAAGGUCGUAUACAUA,–,–,80.4,33.7
AACAAACAUGAGGAUCACCCAUGUGAGGAUAUCGGAUGUACAGCGCAAUUAGAAUUAACGAGAAGGCACACUUA,–,–,30.6,29.1
AACAAUCUAUCUGAGGAUAUCAUGAAAUAAACAUGAGGAUCACCCAUGUGCAGGAAAUCUGCAUAUGAGAAGGCAGAUAGAUUGA,1340,56.1,–,–
AACAGUACAGGAUAUACAUGAGGAUCACCCAUGUGACAAUUAAGUGGCGUACCACAGAGUAGAAGGGUACUGGA,–,–,35,151
AACAGUACAGGAUAUACAUGAGGAUCACCCAUGUGAGAAUUAAGUGGCAUACCACAAAGUAGAAGGGUACUGGA,–,–,29.7,202
AACAGUAGAGGAUAUACAUGAGGAUCACCCAUGUGAGAUUUAAGUGGCGUACCACAAAGUAGAAGGCUACUGGA,–,–,36.2,161
AACAUACAUGAGGAUCACCCAUGUUCCGGCAGGCUAGGAUAUCAAUCGAAAGUGUUAUAAUGAGAAGGAGCAUAAA,49,29.4,–,–
AACAUGAGGAUCACCCAUGUCCCACCAGAAGGCUGGCGGCCACAGGAACGGCUGUGGCAAAUAACAGAGGAUAUGGUGAAUGCA,80.8,16.1,–,–
AACAUGCUUGGGUAACCUGGCACAUGAGGAUCACCCAUGUGACAGGAUAUCGACGUAGAUGGCGACGAGAAGGGUCCGAUGGGU,–,–,7.13,10.8
